# Compounds with a hit are over-represented: about 2% of the library has one in this group of screens.
# PvdQ inh: blocks Pseudomonas aeruginosa PvdQ acylase activity | 0.063% of 340,000 active | purified PvdQ acylase, fluorescence plate reader | inhibition, % at 10 µM; in the data active = inhibition above about 30%, passing the limit was not always enough;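 also: 0% = vehicle neutral wells and 100% = reference inhibitor wells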
# PLC-beta3 inh: inhibitors of human phospholipase C beta3; 0.18% of 370,000 active; inhibition, % at 12.2 µM; Purified PLC-beta3, fluorogenic substrate, fluorescence;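 also: 0% = median of compound wells on plate and 100% = full blocker control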
# IMP-1 inh: blocks Pseudomonas aeruginosa IMP-1 metallo-beta-lactamase | inhibition, % at 5.6 µM | 0.45% of 290,000 active | purified IMP-1, nitrocefin hydrolysis, epi-absorbance fluorescence;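 active = inhibition above the mean plus 3 SD of all compounds in the same screening run, cut at about 4.5% in these data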;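 also: 0% = IMP-1 with DMSO and 100% = DMSO wells lacking enzyme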
#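 Material – recombinant IMP-1 enzyme, purified · Amount – IMP-1 0.2 nM before substrate addition · Medium – HEPES buffer pH 7.1 with ZnSO4 and Brij 35 · Timing – 25 °C, 15 min preincubation, 25 min reaction · Measured by – plate fluorescence quenching by hydrolysis product, ex 480/em 530 nm · Read-out – percent enzyme inhibition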
# VIM-2 inhibitor: blocks Pseudomonas aeruginosa VIM-2 metallo-beta-lactamase; 0.89% of 290,000 active; inhibition, % at 5.6 µM; purified VIM-2, nitrocefin hydrolysis, epi-absorbance fluorescence;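 active = inhibition above the mean of all tested compounds plus 3 SD, cutoff set per screening run, cut at about 7.5% in these data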;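 also: red hydrolysis product quenches plate fluorescence so inhibitors raise well fluorescence; 0% = enzyme with DMSO and 100% = DMSO without enzyme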
# PLC-gamma1 inh: PLC-gamma1 (human) inhibition, primary screen; inhibition, % at 12.2 µM; AID 720700; P19174; 0.84% of 370,000 active; purified PLC-gamma1, fluorogenic substrate, fluorescence; in the data active = inhibition above about 9.5%
# PLCgamma1 ctr: counter-screen for PLC-beta3 inhibitors: inhibitors of human PLC-gamma1. shares compounds with PLC-gamma1 inh. 3.1% of 3,300 active. purified PLC-gamma1, fluorogenic substrate, fluorescence. inhibition, % at 12.3 µM; in the data active = inhibition above about 9.5%
# PLCbeta3 conf: confirmation of human PLC-beta3 inhibitors; 1% of 3,300 active; AID 743261; shares compounds with PLC-gamma1 inh; inhibition, % at 12.3 µM; purified PLC-beta3, fluorogenic substrate fluorescence
# Active calls of the source: *; i = inactive; . = no result shown. Rule as the data show it, unless noted: active = inhibition above about 11%; inactive = the rest.
SMILES,PvdQ inh,PLC-beta3 inh,IMP-1 inh,VIM-2 inhibitor,PLC-gamma1 inh,PLCgamma1 ctr,PLCbeta3 conf
O=C(Nc1ccccc1)c1cc([N+](=O)[O-])ccc1NC1CCCCC1,-7,9,-1,1,9.8*,-1,-3
CC(C)(C)OC(=O)C[C@H]1C/C=C\C[C@@H](CC(=O)N(CCO)Cc2ccccc2)C(=O)N2CCC[C@@H]2COC1=O,-16,11*,.,.,0,-5,-2
C=CCN1[C@H](CC(C)C)COc2cc(N3CCCC3)ccc2S1(=O)=O,.,1,.,.,2,.,.
COc1cccc(SCc2noc(C(=O)NCCN(C)C)c2C(=O)NCCN(C)C)c1,-2,8,.,.,9.7*,-4,-2
COc1ccc(CN2CN3Cc4cc(F)ccc4C3CS2(=O)=O)cc1 (stereo unspecified),.,-1,.,.,-1,.,.
COc1ccccc1CC(=O)O/N=C(\N)Cc1cccc2ccccc12,-5,-18,-1,1,-14,.,.
CCNc1ccccc(C(=O)/C=C/c2ccc3c(c2)OCO3)c1=O,-6,-57,0,0,-45,.,.
CCn1c(=O)c([N+](=O)[O-])c(N2CCSCC2)c2ccccc21,-12,-5,0,2,12*,-2,-2
COC(=O)[C@]12C[C@H](CC(=O)NCc3cccs3)C(=O)N(Cc3ccco3)C1=C[C@H](C(C)C)O[C@@H]2C1CC1,.,-4,.,.,0,.,.
O=C(NC1CCCCC1)C(c1ccc2ncccc2c1)N(Cc1ccccc1)C(=O)c1cccs1 (stereo unspecified),-12,-2,2,2,2,.,.
Cc1ccccc1OCc1n[nH]c(=S)n1-c1cccc(Cl)c1,-5,-7,-3,-6,-1,.,.
Cc1cc(C(=O)N/N=C/c2ccc(O)c([N+](=O)[O-])c2)n[nH]1,1,5,-2,-2,10*,-1,5
COc1ccc(CN2CCCC(C(=O)N3CCCC3)C2)c(OC)c1OC (stereo unspecified),.,7,.,.,11*,1,3
COc1cc(/C=N/NC(=O)[C@H](Cc2c[nH]c3ccccc23)NC(=O)OCC(C)C)cc([N+](=O)[O-])c1O,8,8,-2,-4,14*,2,2
COC[C@@H](O)[C@H]1OCc2cccc(OC)c2[C@@H]1/C=C/c1ccccc1,.,2,.,.,6,.,.
C[C@H]1[C@@H](OC(=O)NCc2ccc(Cl)c(Cl)c2)CC[C@@]23CCCN2C(=O)CCC[C@@H]13,.,-2,.,.,2,.,.
COc1ccc(Cn2cc(COC(=O)NCCc3c[nH]c4ccccc34)nn2)cc1,.,-3,.,.,0,.,.
COc1nc(NCc2ccco2)nc(N2CCC(C)CC2)n1,5,3,-3,-3,2,.,.
CC1Cc2ccccc2N1C(=O)CN1CCN(Cc2ccccc2)CC1 (stereo unspecified),-15,1,-1,-2,9.8*,-4,-1
CCOC(=O)c1sc(NC(=O)C2CC2)cc1C,-5,5,-1,-2,11*,-8,-1
O=C(c1c(F)cccc1F)N1CCN(c2ccccc2F)CC1,7,16*,-3,-1,5,-3,-1
O=C1c2sccc2-c2cccc3cccc1c23,.,i,.,.,i,.,.
CC(C)N1Cc2nnn(Cc3ccccc3)c2-c2cc(N3CCCC3)ccc2S1(=O)=O,.,-56,.,.,-40,.,.
COCCn1c(SCC(=O)N2CCC(C)CC2)nc2c(c1=O)SCC2,-7,-9,-2,-1,5,.,.
NC(=O)NC(=O)CN1C(=O)NC(c2ccccc2)(c2ccccc2)C1=O,-15,3,-2,-1,11*,-3,-4
CCOc1cc(C(=O)N2CCC(CC3CC(c4ccccc4)=NO3)(C(=O)NCc3ccc(OC)cc3)CC2)cc(OCC)c1OCC (stereo unspecified),-9,4,.,.,-1,.,.
CCN(Cc1cn(Cc2ccc(C)cc2)nn1)S(=O)(=O)c1ccccc1Br,.,4,.,.,0,.,.
CCCCC(=O)Nc1cc(NC(=O)CCCC)cc(C(=O)O)c1,-2,6,-2,-2,15*,-5,0
Cc1cc(NS(=O)(=O)c2ccc(NC(=O)Cc3ccc(Cl)c(F)c3)cc2)no1,.,-4,.,.,-2,.,.
O=C(O)CC(C(=O)O)N1C(=O)/C(=C/C=C/c2ccco2)SC1=S (stereo unspecified),-10,-11,-4,4,59*,52*,-15

# High-throughput results as filed in PubChem BioAssay.
